Source: PubChem BioAssay (several laboratories)
MMP-13 inhibitor – MMP13 (human) collagenase inhibition. P45452. MMP-13 fTHP FRET cleavage, Mca fluorescence. inhibition, % at 4 µM. 0.07% of 65,000 active. AID 570;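 active = inhibition above the mean of compound-free control plate wells plus 3 SD, cut at about 14% in these data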
SF-1 act – activates the human nuclear receptor SF-1. Q13285. CHO-K1 Gal4-SF-1 LBD luciferase reporter; % increase over DMSO SF-1-specific signal. activation, % at 10 µM. 1.9% of 65,000 active. AID 522;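 active = activation above the mean activation of all tested compounds plus 3 SD, cut at about 50% in these data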
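Material: Gal4–SF-1 LBD one-hybrid luciferase reporter in CHO-K1 cells | Amount: 4,000 cells per well | Compound dosing: 10 µM single point, 1% DMSO | Schedule: 20 h compound treatment, 37 °C | Measured by: SteadyLite luciferase luminescence | Evaluation: Percent activation versus DMSO | Control set: DMSO-treated SF-1-transfected cells as negative, DMSO-treated mock-transfected cells lacking SF-1 as background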
Ec RNAP inh – Escherichia coli RNA polymerase inhibition. inhibition, %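 (tested at 10 µM)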. AID 559. 0.2% of 62,000 active. E. coli RNA polymerase, fluorescence transcription assay; in the data active = inhibition above about 20%
RORA act – RORA (human) activation. P35398. CHO-K1 Gal4-RORA LBD luciferase reporter, luminescence; percent increase over mock-subtracted basal signal. activation, % at 10 µM. 1.5% of 65,000 active. AID 560;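 active = activation above the mean of all tested compounds plus 3 SD, cut at about 49% in these data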
Target sequence (P35398 whole entry, looked up, the tested form may be a part): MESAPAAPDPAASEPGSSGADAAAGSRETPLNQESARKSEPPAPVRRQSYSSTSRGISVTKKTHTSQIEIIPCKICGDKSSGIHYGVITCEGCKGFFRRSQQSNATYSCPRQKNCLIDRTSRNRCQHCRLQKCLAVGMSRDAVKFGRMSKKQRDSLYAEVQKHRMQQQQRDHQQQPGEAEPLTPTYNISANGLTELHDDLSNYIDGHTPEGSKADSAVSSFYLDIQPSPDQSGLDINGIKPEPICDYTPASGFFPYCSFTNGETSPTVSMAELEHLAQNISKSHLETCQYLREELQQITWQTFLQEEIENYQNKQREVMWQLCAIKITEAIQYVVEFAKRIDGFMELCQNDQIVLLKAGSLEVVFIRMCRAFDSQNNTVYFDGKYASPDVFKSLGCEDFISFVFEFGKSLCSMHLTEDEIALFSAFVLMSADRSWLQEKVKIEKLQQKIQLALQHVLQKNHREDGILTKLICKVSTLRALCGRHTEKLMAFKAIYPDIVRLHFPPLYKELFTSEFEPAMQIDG
AP complement – orthogonal test for alternative complement pathway inhibitors. inhibition, % at 5 µM. Human serum alternative complement pathway, LPS-coated ELISA, C3 deposition; tested in compound mixtures. 0.08% of 62,000 active;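 active = inhibition above 30% in each of the two pooled mixtures holding the compound, so the lower value exceeds 30%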
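Test system – human serum alternative complement pathway, C3 deposition on LPS-coated wells · Buffer or medium – diluted human serum in Mg2+-EGTA GVB++ · Compound dosing – 5 µM each compound, pools of ten, 50 µM per pool · Schedule – 1 h serum-compound exposure at 37 °C · Measured by – Anti-C3 ELISA, OD 450 nm · Read-out basis – percent inhibition of C3 deposition onto LPS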
HePTP inhibitor – inhibitors of human HePTP phosphatase | recombinant HePTP phosphatase activity, OD absorbance | inhibition, % at 20 µM | 0.64% of 110,000 active; in the data active = inhibition above about 50%
Numbers stand for hits; n = inactive; x = no result given. Compounds with a hit are over-represented: about 2.4% of the library has one in this group of screens.

SMILES	MMP-13 inhibitor	SF-1 act	Ec RNAP inh	RORA act	AP complement	HePTP inhibitor
Brc1ccc(-c2noc(CCc3ccccc3)n2)o1	n	n	n	n	n	n
CC1CCc2c(sc(NC(=O)c3ccc(Cl)c(Cl)c3)c2C(N)=O)C1 (configuration not stated)	x	x	x	x	x	105
O=C(Nc1ccc(S(=O)(=O)N2CCCCCC2)cc1)c1ccco1	n	n	n	63	n	n
C=CCOc1c(Cl)cc(/C=C2/C(=O)NC(=O)N(c3ccccc3F)C2=O)cc1OCC	x	x	x	x	x	n
CCOC(=O)c1cnc(SCc2ccccc2)nc1N	n	67	n	51	n	n
CCn1c(C(=O)OC)cc2c1ccn2-c1ccc(F)cc1	n	53	n	60	n	n
CCOC(=O)c1cnc(Nc2nc3ccccc3o2)nc1CSc1nnc(C)s1	n	n	x	58	x	x
CCOc1ccc(-c2noc(-c3cccnc3)n2)cc1OC	n	n	n	57	n	n
COc1ccc(/C(C)=N/n2cnnc2)cc1	x	x	x	x	x	n
COc1ccc(C(=O)Nc2ccc3c(c2)OCO3)cc1	x	x	x	x	x	n
O/N=C/c1ccc(OCC(O)Cn2c3ccccc3c3ccccc32)cc1 (configuration not stated)	x	x	x	x	x	n
c1c2c(cc3sc(N4CCCCC4)nc13)OCO2	n	n	n	n	n	n
O=C(CSc1nnc(-c2ccco2)n1Cc1ccccc1)c1ccccc1	n	51	n	49	n	n
O=C(NC1CS/C(=C/c2ccccc2)C1O)c1ccccc1 (configuration not stated)	x	x	x	x	x	n
COc1ccc2ccccc2c1/C=C1\SC(=O)N(c2ccccc2)C1=O	x	x	x	x	x	n
Cc1ccc(C(=O)O)cc1S(=O)(=O)N1CCC(C)CC1	x	x	x	x	x	n
O=C(/C=C/c1cccc([N+](=O)[O-])c1)Nc1ccc(N2CCCCC2)cc1	x	x	x	x	x	n
COC(=O)c1cc2c(ccn2-c2ccc(F)cc2)n1CC(=O)N1CCN(C(=O)c2ccco2)CC1	n	n	n	n	n	n
O=C1NC(=O)N(c2ccc(Cl)cc2)C(=O)/C1=C/c1ccc(I)o1	x	x	x	x	x	96
CSc1nc2ccc3nc(NC(=O)c4cccs4)sc3c2s1	n	64	n	n	n	n
O=C(Nc1ccc2nn(-c3ccccc3)nc2c1)c1cccnc1	n	61	n	n	n	n
O=C(Nc1ccc2nn(-c3ccc(Br)cc3)nc2c1)c1cccnc1	x	x	x	x	x	n
O=C(/C=C/c1ccc(Cl)cc1Cl)Nc1nn[nH]n1	x	x	x	x	x	87
Oc1ccc(-c2nnc(SCC3CCCCC3)o2)cc1	n	64	n	59	n	n
CCN(CC)C(=O)CSc1nc2ccccc2s1	x	x	x	x	x	n
SMILES	MMP-13 inhibitor	SF-1 act	Ec RNAP inh	RORA act	AP complement	HePTP inhibitor
Cc1nc(/N=C\N(C)C)sc1C(=O)Nc1ccccc1	n	n	n	52	n	n
Cn1c(C(=O)NCc2ccccn2)cc2c(=O)n3ccccc3nc21	n	61	x	53	x	x
COc1ccc(S(=O)(=O)Nc2ccc(O)c3ccccc23)cc1	n	n	24	n	n	n
COc1cc(/C=N/Nc2ccnc3cc(Cl)ccc23)ccc1O	x	x	x	x	x	n
Cc1nn(-c2ccc(C(F)(F)F)cn2)c(C)c1Oc1ccccc1O	x	x	x	x	x	n
CCCCN1C(=O)/C(=C2\SC(N3CCCCC3)=NC2=O)c2ccccc21	n	n	x	60	n	n
Cc1ccc(S(=O)(=O)Nc2ccc(O)cc2)c(C)c1	x	x	x	x	x	n
Cc1ccc(N2C(=O)c3n[nH]c(C)c3C2c2ccco2)cc1 (configuration not stated)	n	n	x	67	x	x
CC1CN(S(=O)(=O)c2ccc(NC(=O)c3ccco3)cc2)CC(C)O1 (configuration not stated)	n	n	n	n	n	n
Nc1c(C(=O)NCCN2CCOCC2)c2nc3ccccc3nc2n1-c1ccc2c(c1)OCO2	n	n	n	55	n	n
Cc1ccc2cc(CCNC(=O)c3ccco3)c(=O)[nH]c2c1	n	64	x	77	x	x
Cc1c(C(=O)OC(C)C)sc(NC(=O)c2cc(Cl)ccc2Cl)c1C(=O)OC(C)C	x	x	x	x	x	n
O=C(c1cc(-c2cccs2)on1)N1CCCc2ccccc21	n	n	n	n	n	n
Cc1nc(-c2ccccc2)sc1C(=O)Nc1ccc(Br)cc1	x	x	x	x	x	n
COc1cccc(OC)c1C(=O)Nc1ccc2c(c1)OCCO2	n	n	n	n	n	n
CCOC(=O)c1sc(NC(=O)c2ccc(CC)s2)nc1C	n	119	n	72	n	n
CCOC(=O)c1ccc(N2NC(=O)/C(=C/c3ccc(C=O)cc3)C2=O)cc1	x	x	x	x	x	96
COc1ccc(CCNC(=O)c2ccc3c(c2)OCO3)cc1OC	x	x	x	x	x	n
N=C1S/C(=C\c2ccc(-c3cccc([N+](=O)[O-])c3)o2)C(=O)N1c1ccc2c(c1)OCO2	x	x	x	x	x	n
COc1ccc(C(C)=O)c(OC(C)=O)c1	x	x	x	x	x	n
CC(C)c1ccc(N2C(=O)NC(=O)/C(=C/c3ccc([N+](=O)[O-])o3)C2=O)cc1	x	x	x	x	x	88
c1ccc(-c2nc3ccccc3o2)nc1	n	n	n	n	n	n
COc1ccc(CCn2c(O)c(C3=c4cc(Br)ccc4=NC3=O)sc2=S)cc1OC	x	x	x	x	x	n
CCSc1nnc(NC(=O)c2ccccc2)s1	n	n	x	66	x	n
CC1=CC(C)(C)N(C(=O)Nc2ccc(F)cc2)c2ccc(C)cc21	x	x	x	x	x	n
SMILES	MMP-13 inhibitor	SF-1 act	Ec RNAP inh	RORA act	AP complement	HePTP inhibitor
Nc1c(C(=O)C2CC2)sc2nc3c(cc12)CCCC3	x	x	x	x	x	n
CC1CCCC(C)N1C(=O)c1cc(-c2cccs2)on1 (configuration not stated)	n	n	n	61	n	n
CCCCC1CCC(c2nc(-c3ccccn3)no2)CC1 (configuration not stated)	n	52	n	n	n	n
Cc1c(C(=O)N2CCOCC2)[nH]c2c1C(=O)CC(c1ccccc1Cl)C2 (configuration not stated)	n	67	n	n	n	n
CCC1Oc2nc(SC)nnc2-c2ccccc2N1C(=O)c1ccccc1 (configuration not stated)	n	50	n	54	n	n
COC(=O)c1ccc(N2C(=O)CC(SCCN)C2=O)cc1 (configuration not stated)	n	n	n	51	n	n
COC(=O)CC(=O)CSc1nc2c(cc1C#N)CCCCC2	n	78	n	n	n	n
C=CCc1cccc2cc(C(=O)Nc3cccc(C(=O)O)c3)c(=O)oc12	x	x	x	x	x	90
Nc1nc(N)c2sc3nc4c(cc3c2n1)CCC4	n	57	n	56	n	n
CCc1ccc2[nH]c(=O)c(CN(Cc3ccccc3)Cc3nnnn3Cc3ccco3)cc2c1	n	n	n	n	n	n
CSc1ccccc1NC(=O)C1CCCO1 (configuration not stated)	n	n	n	n	n	n
Cc1ccsc1C(=O)OCC(=O)Nc1sccc1C(N)=O	n	74	x	n	x	n
CCOC(=O)c1c(NC(C)=O)sc2c1CCC(C)C2 (configuration not stated)	x	x	x	x	x	n
O=C(Nc1nc2ccc(S(=O)(=O)N3CCCC3)cc2s1)c1cccs1	n	n	n	52	n	n
COC(=O)CCC(=O)COc1ccccc1C#N	n	n	n	n	n	n
